Results: ChEMBL document CHEMBL3621194, “Synthesis of Triazole-Linked Analogues of c-di-GMP and Their Interactions with Diguanylate Cyclase” (J Med Chem, 2015)
The source made the active and inactive calls. The rule behind the calls is not given here.

Tests used:
[1] = Inhibition of Caulobacter crescentus PleD; parameters: species or system Caulobacter vibrioides
Summary of the method: (§1)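 DGC activity of PleD measured by circular dichroism with 100 µM GTP substrate; where compound CD spectra interfered, nucleotide content analysed by reverse-phase HPLC. Initial velocity used for IC50; residual activity versus inhibitor concentration fitted to log-dose vs response curve, mean and SD of three independent experiments.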

[2] = test system: Caulobacter vibrioides; experiment: Inhibition of Caulobacter crescentus PleD assessed as residual enzyme activity at 100 uM using 100 uM GTP substrate
Summary of the method: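 PleD residual DGC activity at 100 µM compound with 100 µM GTP substrate, measured by circular dichroism, or by reverse-phase HPLC of nucleotide content when compound CD spectra interfered.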

[3] = test system: Pseudomonas aeruginosa; experiment: Inhibition of Pseudomonas aeruginosa RocR assessed as residual enzyme activity at 100 uM using 30 uM c-di-GMP substrate
Summary of the method: (§2)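 RocR PDE activity measured with 30 µM c-di-GMP substrate, with or without inhibitors. For IC50, initial velocity used and residual activity fitted to log-dose vs response curve; points are mean and SD of three independent experiments. Single-point screens used 100 µM compound.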

[4] = Inhibition of Caulobacter crescentus PleD using 100 uM GTP substrate; parameters: species or system Caulobacter vibrioides; summary of the method: as §1
[5] = test system: Pseudomonas aeruginosa; experiment: Inhibition of biofilm formation of Pseudomonas aeruginosa PAO1 at 7.81 to 500 uM incubated for 16 hrs by crystal violet staining method; assay type: functional, organism-based
Summary of the method: (§3)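 P. aeruginosa PAO1 or E. coli MG1655 grown 14 h at 37°C in M9 with 0.4% glucose (E. coli medium also with 2.5% LB). Cultures diluted in fresh medium, compound in DMSO or DMSO alone added, then incubated 16 h at 30°C. Planktonic A600 read; wells washed with PBS, air-dried, stained with 1% crystal violet, solubilised in ethanol, A595 read.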

[6] = test system: Escherichia coli; experiment: Inhibition of biofilm formation of Escherichia coli MG1655 7.81 to 500 uM incubated for 16 hrs by crystal violet staining method; assay type: functional, organism-based; summary of the method: as §3
[7] = test system: Pseudomonas aeruginosa; experiment: Effect on cdrA expression in Pseudomonas aeruginosa PAO1 at 200 uM by real time RT-PCR method; assay type: functional, organism-based
Summary of the method: (§4)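 P. aeruginosa PAO1 grown at 37°C in M9 minimal medium with 0.4% glucose, plus DMSO or 200 µM compound in DMSO, to A600 2.0. Total RNA extracted, DNase-treated, reverse transcribed; qPCR with 5 ng cDNA per reaction and 300 nM primers, fluorescence read in the 60°C step. Normalized to 16S rRNA; relative fold change by 2∆∆Ct method.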

[8] = test system: Pseudomonas aeruginosa; experiment: Effect on pctC expression in Pseudomonas aeruginosa PAO1 at 200 uM by real time RT-PCR method; assay type: functional, organism-based; summary of the method: as §4
[9] = Inhibition of Pseudomonas aeruginosa RocR assessed as residual enzyme activity using 30 uM c-di-GMP substrate; summary of the method: as §2
[10] = test system: Pseudomonas aeruginosa; experiment: Inhibition of Pseudomonas aeruginosa WspR assessed as residual enzyme activity at 100 uM
Summary of the method: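 WspR DGC activity measured by circular dichroism under the same conditions as for PleD, with 100 µM compound; read-out as residual activity.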

[11] = test system: Pseudomonas aeruginosa; experiment: Inhibition of Pseudomonas aeruginosa YfiN containing HAMP-GGDEF domain assessed as residual enzyme activity up to 250 uM

Activity [2]	Activity [3]	SMILES	also measured
32%	96%	Nc1nc(Cl)c2ncn(CCCn3cc(Cn4cnc5c(Cl)nc(N)nc54)nn3)c2n1	IC50 [4]: 25.5 µM; inhibition [5]: inactive; inhibition [6]: inactive; Activity [7]: inactive; Activity [8]: inactive
97%	93%	Clc1ncnc2c1ncn2CCCn1cc(Cn2cnc3c(Cl)ncnc32)nn1	
98%	128%	Nc1nc(Cl)c2ncn(CCCCn3cc(Cn4cnc5c(Cl)nc(N)nc54)nn3)c2n1	
96%	70%	CNc1nc(N)nc2c1ncn2CCCn1cc(Cn2cnc3c(NC)nc(N)nc32)nn1	
12.5%	41%	Nc1nc2c(ncn2CCCn2cc(Cn3cnc4c(=O)[nH]c(N)nc43)nn2)c(=O)[nH]1	IC50 [4]: 17.5 µM; IC50 [9]: 66.3 µM; Activity [10]: 20%; inhibition [11]: inactive; inhibition [5]: inactive; inhibition [6]: inactive; Activity [7]: inactive; Activity [8]: inactive
106%	64%	Nc1ncnc2c1ncn2CCCn1cc(Cn2cnc3c(N)ncnc32)nn1	

Continued, compound first:

SMILES	Activity [2]	Activity [3]	also measured
Nc1nc2c(ncn2[C@@H]2O[C@@H]3COP(=O)(O)O[C@H]4[C@@H](O)[C@H](n5cnc6c(=O)[nH]c(N)nc65)O[C@@H]4COP(=O)(O)O[C@H]3[C@H]2O)c(=O)[nH]1			IC50 [1]: 5 µM
Nc1nc(NCc2ccccc2)c2ncn(CCCn3cc(Cn4cnc5c(NCc6ccccc6)nc(N)nc54)nn3)c2n1	109%	75%	
Nc1nc2c(ncn2[C@@H]2O[C@H](Cn3cc(COC[C@H]4O[C@@H](n5cnc6c(N)ncnc65)[C@H](O)[C@@H]4O)nn3)[C@@H](O)[C@H]2O)c(=O)[nH]1	97%	79%	
Nc1nc2c(ncn2CCCn2cc(COC[C@H]3O[C@@H](n4cnc5c(=O)[nH]c(N)nc54)[C@H](O)[C@@H]3O)nn2)c(=O)[nH]1	82%	163%	
Nc1nc2c(ncn2CCCCn2cc(Cn3cnc4c(=O)[nH]c(N)nc43)nn2)c(=O)[nH]1	87%	92%	
Nc1nc2c(ncn2[C@@H]2O[C@H](COCc3cn(C[C@H]4O[C@@H](n5cnc6c(=O)[nH]c(N)nc65)[C@H](O)[C@@H]4O)nn3)[C@@H](O)[C@H]2O)c(=O)[nH]1	63%	88%	
Nc1nc2c(ncn2Cc2cn(C[C@H]3O[C@@H](n4cnc5c(=O)[nH]c(N)nc54)[C@H](O)[C@@H]3O)nn2)c(=O)[nH]1	89%	77%	
Nc1nc(Cl)c2ncn(CCn3cc(Cn4cnc5c(Cl)nc(N)nc54)nn3)c2n1	92%	86%	
Nc1ncnc2c1ncn2[C@@H]1O[C@H](COCc2cn(C[C@H]3O[C@@H](n4cnc5c(N)ncnc54)[C@H](O)[C@@H]3O)nn2)[C@@H](O)[C@H]1O	105%	113%	
Nc1nc2c(ncn2CCn2cc(Cn3cnc4c(=O)[nH]c(N)nc43)nn2)c(=O)[nH]1	104%	77%	
